Measured values as given in PMC8887543 (Nucleic Acids Research, 2022).

Experiments:
[1] = system: G4-DNA (c-MYC promoter, telomeric) versus other nucleic acids; test: Selectivity screening by induced fluorescence with 20 nucleic acids; assay type: binding; details: 5 μM ligand, 18 μM nucleic acid, Tris–HCl pH 7.4, 60 mM KCl
Outline: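 For induced-fluorescence selectivity, the test compound (5 μM) was mixed with each nucleic acid (18 μM) in 10 mM Tris–HCl (pH 7.4) with 60 mM KCl. Emission was recorded on a fluorescence spectrometer against compound alone without DNA. Samples were also viewed under 302 nm UV illumination.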

MCF-7 cells = test: BRACO19 displacement in stained cells, confocal imaging; assay type: cell-based, human; details: ligand 5 μM, BRACO19 0–15 μM
Outline: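 MCF-7 cells were stained with the test compound (5 μM) plus increasing BRACO19 (0–15 μM) for displacement. Images were taken by laser-scanning confocal microscopy with 488 nm excitation. A parallel solution assay followed fluorescence of the compound (5 μM) bound to nucleic acid under the same BRACO19 range.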

[2] = system: dT21 (DNA, single strand) TTTTTTTTTTTTTTTTTTTTT; test: fluorescence light-up; details: 60 mM KCl; 10 mM Tris-HCl, pH 7.4

## CN1C(=Cc2cc[n+](C)c3ccccc23)Sc2ccccc21 [TO, thiazole orange]
[1]
  Selectivity toward G4-DNA structures by induced fluorescence: non-selective
MCF-7 cells
  Fluorescence change in stained cells after BRACO19 treatment: not obvious
[2]
  binding: weak
